Laboratory results reported in ChEMBL document CHEMBL1123363, “(5-Amino-1,3-dimethyl-1H-pyrazol-4-yl)(2-fluorophenyl)methanones . A series of novel potential antipsychotic agents” (J Med Chem, 1986).

Experiments:
[1] = species on record: Rattus norvegicus; assay: Compound was tested for adenylate cyclase activity in rat corpus striatum; format: functional
Summary of the method: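 Rat corpus striatum homogenates from male Long–Evans rats (200–300 g) were incubated with dopamine held at 20 μM while test compound concentration was varied. Cyclic AMP formed was measured by radioimmunoassay, with assays run in triplicate.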

[2] = tested on: Mus musculus; assay: Inhibition of apomorphine-induced climbing in mice after intraperitoneal administration; format: functional; settings: ip
Summary of the method: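 Male Swiss–Webster mice (25–35 g), ten per dose, were acclimated 30 min in cylindrical cages and then dosed ip. One hour later they received apomorphine 3 mg/kg sc. Climbing was scored in 30-s tests every 5 min for 30 min, starting 15 min after apomorphine. ED50 from at least three doses by nonlinear regression.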

[3] = biological target: T1, Adrenergic receptor alpha-2 (Rattus norvegicus, UniProt P22086+P19328+P22909); assay: Binding affinity against alpha-2 adrenergic receptor in rat brain using [3H]- clonidine
T1 sequence (P22086 whole entry): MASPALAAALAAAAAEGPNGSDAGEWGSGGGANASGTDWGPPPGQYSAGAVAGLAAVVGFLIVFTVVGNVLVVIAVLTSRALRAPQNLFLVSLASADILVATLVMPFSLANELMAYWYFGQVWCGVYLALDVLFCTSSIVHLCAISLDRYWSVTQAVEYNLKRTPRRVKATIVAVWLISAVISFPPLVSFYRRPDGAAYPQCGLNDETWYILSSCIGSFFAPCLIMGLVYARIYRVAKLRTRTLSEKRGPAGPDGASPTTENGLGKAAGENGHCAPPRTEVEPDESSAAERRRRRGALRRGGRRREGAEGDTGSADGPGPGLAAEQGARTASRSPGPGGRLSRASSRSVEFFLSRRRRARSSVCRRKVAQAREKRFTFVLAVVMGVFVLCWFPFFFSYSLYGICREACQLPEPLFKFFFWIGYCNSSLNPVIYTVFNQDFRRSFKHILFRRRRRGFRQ
T1 sequence (P19328 whole entry): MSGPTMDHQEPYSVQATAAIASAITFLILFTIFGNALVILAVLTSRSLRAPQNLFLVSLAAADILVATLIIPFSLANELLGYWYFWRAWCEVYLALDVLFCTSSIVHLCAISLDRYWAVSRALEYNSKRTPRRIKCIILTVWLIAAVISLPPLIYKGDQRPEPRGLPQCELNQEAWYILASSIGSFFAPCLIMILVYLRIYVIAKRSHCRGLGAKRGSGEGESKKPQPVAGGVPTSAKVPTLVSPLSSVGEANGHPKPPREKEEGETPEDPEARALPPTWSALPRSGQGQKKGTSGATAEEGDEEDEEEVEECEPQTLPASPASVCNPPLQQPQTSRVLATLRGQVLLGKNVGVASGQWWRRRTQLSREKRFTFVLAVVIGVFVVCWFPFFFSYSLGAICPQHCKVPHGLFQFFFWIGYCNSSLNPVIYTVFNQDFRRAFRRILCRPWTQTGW
T1 sequence (P22909 whole entry): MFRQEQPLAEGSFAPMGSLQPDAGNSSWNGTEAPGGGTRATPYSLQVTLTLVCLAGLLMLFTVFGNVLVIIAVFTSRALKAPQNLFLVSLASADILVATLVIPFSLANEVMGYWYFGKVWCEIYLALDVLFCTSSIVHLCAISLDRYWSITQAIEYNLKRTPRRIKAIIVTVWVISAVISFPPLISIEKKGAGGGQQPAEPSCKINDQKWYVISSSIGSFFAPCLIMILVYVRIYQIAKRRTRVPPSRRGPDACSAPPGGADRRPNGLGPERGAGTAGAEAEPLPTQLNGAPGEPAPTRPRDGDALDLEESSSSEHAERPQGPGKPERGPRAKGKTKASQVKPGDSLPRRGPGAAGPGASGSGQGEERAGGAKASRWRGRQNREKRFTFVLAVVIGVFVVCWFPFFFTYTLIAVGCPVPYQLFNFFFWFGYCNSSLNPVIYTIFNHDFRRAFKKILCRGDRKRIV

[4] = Displacement of [3H]flunitrazepam from rat brain GABA-A benzodiazepine receptor
[5] = tested on: Rattus norvegicus; assay: Compound was tested for serum prolactin assay method in rats at 100 mg/kg dose after peroral administration; format: functional; settings: route oral
Summary of the method: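 Seven-week-old male Sprague–Dawley rats, five per group, were dosed orally and killed by decapitation 1 h later. Serum prolactin from trunk blood was measured by radioimmunoassay with [125I]-PRL and expressed as % of control (mean ± SEM).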

[6] = species on record: Mus musculus; assay: Ability to inhibit locomotor activity using ataxia test.; format: functional; settings: read-out: MED
Summary of the method: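 Male Swiss–Webster mice (20–30 g, unfasted), nine per dose in groups of three, dosed ip in 0.2% methocel (dose as parent compound) 1 h before testing. Ataxia was scored first on an inverted screen over 60 s as % of mice falling. […] ED50 from at least three doses.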

[7] = biological target: Dopamine receptor; assay: Binding affinity for dopamine receptor in rat striatal membrane using [3H]haloperidol as radioligand; format: cell membranes, Striatum
Summary of the method: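 Nonspecific binding defined with (+)-butaclamol at 0.1 μM final. IC50 fitted by nonlinear curve fit from four or five concentrations in triplicate.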

[8] = biological target: T2, Adenosine receptor A1 (Rattus norvegicus, UniProt P25099); assay: Binding affinity towards adenosine A1 receptor using [3H]- CHA
T2 sequence (P25099 whole entry): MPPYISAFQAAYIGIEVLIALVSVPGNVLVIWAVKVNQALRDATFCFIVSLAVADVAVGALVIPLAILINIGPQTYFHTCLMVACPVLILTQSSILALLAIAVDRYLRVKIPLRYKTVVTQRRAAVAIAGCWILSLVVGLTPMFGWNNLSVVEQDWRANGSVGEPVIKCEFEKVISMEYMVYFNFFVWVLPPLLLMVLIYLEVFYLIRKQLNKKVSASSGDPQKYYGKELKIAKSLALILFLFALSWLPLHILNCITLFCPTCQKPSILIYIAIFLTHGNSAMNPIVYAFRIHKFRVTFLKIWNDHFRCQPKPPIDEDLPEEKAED
Summary of the method: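 Adenosine A1 binding in membranes of rat whole brain minus brain stem and cerebellum (male Long-Evans, 150–250 g), using [3H]-CHA at 1.0 nM final. Theophylline at 1 mM final was the reference. IC50 from four or five concentrations by nonlinear fit.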

IC50 [1] [µM] | IC50 [3] [µM] | IC50 [4] [µM] | IC50 [7] [µM] | IC50 [8] [µM] | SMILES | ED50 [2] [mg/kg] | Control [5] [%] | minimal effective dose [6] [mg/kg]
> 10 | > 10 | > 10 | > 10 |  | Cc1nn(C)c(NC(=O)CNCCCN2CCCCC2C)c1C(=O)c1ccccc1F (stereo not drawn) | > 100 | 51 | 30
> 10 |  | > 10 |  | > 10 | CCN(CC)CC(=O)Nc1c(C(=O)c2ccccc2F)c(C)nn1C | > 100 | 21.8 | 30
 | > 10 | > 10 | > 10 | > 10 | Cc1nn(C)c(N)c1C(=O)c1ccccc1F |  |  | < 10
